Compounds with a hit are over-represented: about 3.7% of the library has one in this group of screens.
NPY-Y2 PAM-ag – NPY-Y2 potentiators or agonists, primary screen, cell-based. Neuropeptide Y receptor type 2 (Homo sapiens), P49146. cells expressing NPY-Y2, potentiator/agonist read-out. activation, % at 3.6 µM. 0.45% of 220,000 active; in the data active = activation above about 27%;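 note: cells stimulated with NPY near EC25 plus isoproterenol at EC100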
NPY Y2 blocker – NPY-Y2 receptor antagonists, primary screen, cell-based | Neuropeptide Y receptor type 2 (Homo sapiens), P49146 | NPY-Y2 expressing cells, antagonist mode | inhibition, % at 2.7 µM | 0.99% of 140,000 active; in the data active = inhibition above about 17%
NPY Y1 blocker – NPY-Y1 receptor antagonists, primary screen, cell-based; 1% of 200,000 active; inhibition, % at 3.6 µM; HEK293-CNG Y1 cells, membrane potential fluorescence; NPY at EC95, then isoproterenol; AID 1040, 2008;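 active = inhibition above the campaign mean inhibition of all tested compounds plus 3 SD, cut at about 20% in these data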
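Test system: HEK293 cells co-expressing NPY Y1 receptor and cyclic-nucleotide gated channel; Also added: NPY (25 nM), isoproterenol (1 µM), Ro 20-1724 (25 µM); Compound dosing: one concentration, 3.6 µM, in 0.4% DMSO; Timing: dye 3 h, compound 60 min room temperature, stimulation 45 min; Technique: Membrane-potential fluorescent dye readout.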
KCC2 mod – KCC2 cotransporter modulators, thallium flux, primary screen, cell-based, HEK293 KCC2, FluoZin-2 fluorescence, MLSMR | KCC2 cells, thallium flux FluoZin-2 fluorescence | B-score of Tl+ flux slope (higher = more flux/activation; lower = inhibition) at 10 µM | 2.2% of 190,000 active | AID 1456, 2008;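 active = thallium flux slope and its plate-corrected score both differing from the plate sample mean at a set confidence after two filtering rounds, in either direction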;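 note: slope of fluorescence scaled to starting intensity during 10 to 20 s after thallium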
Target sequence (Q9H2X9 whole entry, looked up): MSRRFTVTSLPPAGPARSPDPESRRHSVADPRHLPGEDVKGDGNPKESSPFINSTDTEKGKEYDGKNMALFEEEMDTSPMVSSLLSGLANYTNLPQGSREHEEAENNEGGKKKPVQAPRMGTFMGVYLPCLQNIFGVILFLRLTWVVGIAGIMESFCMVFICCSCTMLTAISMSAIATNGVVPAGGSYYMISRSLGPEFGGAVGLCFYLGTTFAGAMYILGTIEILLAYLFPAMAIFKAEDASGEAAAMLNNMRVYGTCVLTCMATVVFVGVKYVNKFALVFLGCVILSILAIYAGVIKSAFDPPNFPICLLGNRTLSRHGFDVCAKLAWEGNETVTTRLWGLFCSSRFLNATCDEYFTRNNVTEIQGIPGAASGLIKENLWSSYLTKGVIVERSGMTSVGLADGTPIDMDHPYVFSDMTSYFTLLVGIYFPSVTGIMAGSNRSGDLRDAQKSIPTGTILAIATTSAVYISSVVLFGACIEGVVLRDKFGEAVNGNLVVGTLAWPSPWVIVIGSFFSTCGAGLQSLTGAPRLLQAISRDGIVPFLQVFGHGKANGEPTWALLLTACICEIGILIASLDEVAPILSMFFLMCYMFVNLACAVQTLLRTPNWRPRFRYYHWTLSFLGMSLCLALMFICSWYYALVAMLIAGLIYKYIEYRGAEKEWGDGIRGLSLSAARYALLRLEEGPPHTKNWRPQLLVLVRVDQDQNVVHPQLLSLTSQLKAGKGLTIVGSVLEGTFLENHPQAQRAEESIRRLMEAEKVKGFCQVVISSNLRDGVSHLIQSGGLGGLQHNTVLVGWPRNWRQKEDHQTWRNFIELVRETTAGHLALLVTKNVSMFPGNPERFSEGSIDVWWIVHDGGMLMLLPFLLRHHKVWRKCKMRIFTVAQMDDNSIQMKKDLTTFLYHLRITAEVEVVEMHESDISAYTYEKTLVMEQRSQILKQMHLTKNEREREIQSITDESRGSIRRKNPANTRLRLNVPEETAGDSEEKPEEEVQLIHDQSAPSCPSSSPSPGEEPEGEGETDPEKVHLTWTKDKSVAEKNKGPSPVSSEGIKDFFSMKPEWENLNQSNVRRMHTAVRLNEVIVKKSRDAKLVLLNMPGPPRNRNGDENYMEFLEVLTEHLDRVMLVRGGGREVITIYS
NPY-Y1 PAM-ag – NPY-Y1 receptor potentiators or agonists, primary screen, cell-based; Neuropeptide Y receptor type 1 (Homo sapiens), P25929; AID 1304, 2008; activation, % at 3.6 µM; NPY-Y1 expressing cells, potentiator/agonist activation; 0.37% of 220,000 active; in the data active = activation above about 33%, passing the limit was not always enough;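 note: cells stimulated with NPY at EC10 then isoproterenol at EC100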
Furin inhibitor – human furin inhibitors, primary screen, biochemical, fluorescence intensity; 0.061% of 220,000 active; purified furin, fluorogenic substrate cleavage; inhibition, % at 20 µM or 30 µM; AID 463115, 2010; in the data active = inhibition above about 25%
KCC2 secondary – KCC2 modulators in sodium-free buffer, confirmation, cell-based, HEK293 KCC2, thallium flux, secondary assay. shares compounds with KCC2 mod. FluoZin2 fluorescence; hits give high values. normalised thallium flux (F/F0 slope) at 10 µM. 15% of 3,700 active;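 active = thallium flux slope above the same plate's solvent-only control mean plus 3 SD; inconclusive = the two replicate wells disagree; inactive = no significant difference from solvent-only control wells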
KCC2 bumet counter – thallium flux persisting under bumetanide in KCC2 cells, confirmation, counter-screen for KCC2 modulator project, cell-based, HEK293 KCC2, FluoZin2, secondary assay 3 | 49% of 3,700 active | normalized thallium flux at 10 µM | shares compounds with KCC2 mod | HEK293-KCC2 + bumetanide/ouabain; hits give high values;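 active = thallium entry rate above the same plate's blocked-transporter control wells by more than 3 SD; inconclusive = the two repeat wells disagree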;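 note: raw slope of fluorescence over initial fluorescence between 10 and 20 s after thallium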
KCC2 secondary2 – KCC2 modulators without ouabain present, confirmation, cell-based, HEK293 KCC2, thallium flux, FluoZin2, secondary assay 2. normalized thallium flux at 10 µM. AID 1715, 2009. shares compounds with KCC2 mod. 23% of 3,700 active. thallium flux FluoZin2 fluorescence; actives lie on both sides; F/F0 rise rate, 10–20 s post-thallium;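 active = thallium flux slope more than 3 SD above or below the plate's solvent-only control mean, mostly below; inconclusive = the two repeat wells disagreed; inactive = no significant shift from solvent-only controls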
HEK counter1 – thallium flux modulation in parental HEK cells, confirmation, counter-screen for KCC2 modulator project, cell-based, counterscreen 1 | HEK293 parental cells, thallium flux FluoZin2, ouabain; baseline-ratio fluorescence slope, 10–20 s after thallium | thallium flux rate (normalised fluorescence) at 10 µM | 46% of 3,700 active | AID 1716, 2009 | shares compounds with KCC2 mod;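 active = thallium flux rate significantly above the same plate's solvent-only control wells, beyond their mean plus 3 SD; inconclusive = the two replicate wells gave conflicting results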
KCC2 retest ouab – KCC2 inhibitors and activators, ouabain retest, confirmation, HEK-KCC2 cells; shares compounds with KCC2 mod; HEK293-KCC2, thallium flux FluoZin2 fluorescence; bidirectional: low = inhibitor, high = activator; raw Tl+ flux slope (below DMSO = inhibition, above = activation) at 10 µM; 48% of 3,700 active; AID 1717, 2009;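 active = thallium flux slope beyond 3 SD from same-plate DMSO control mean in most replicates, usually higher, sometimes lower; inconclusive = repeat tests gave conflicting results; inactive = no significant difference from controls in most replicates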;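 note: slope of initial-normalized fluorescence between seconds 10 and 20 after thallium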
HEK counter2 – native HEK Tl+ uptake effects, second counter-screen – HEK cells, counterscreen 2, counter-screen for KCC2 modulator project, confirmation. shares compounds with KCC2 mod. HEK293 parental, thallium flux FluoZin-2 fluorescence slope. thallium flux slope at 10 µM. 33% of 3,700 active;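 active = thallium flux slope above the same plate's solvent-control mean plus 3 SD in both duplicate wells; inconclusive = duplicate wells that disagreed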;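 note: run without ouabain in cells lacking the KCC2 cotransporter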
Large screens that a line does not name were inactive (follow-up assays come after a bar, where shown).

O=C(Cn1c(C(=O)N2CCc3ccccc3C2)cc2sccc21)c1ccccc1	none
CCOC(=O)C1=NN(C(=O)Cc2ccccc2)C(O)(c2ccc(Cl)cc2)C1 (stereo unspecified)	none
Cc1nc(SCc2ccccc2)c([N+](=O)[O-])[nH]1	KCC2 mod -5.2 | KCC2 secondary inactive | KCC2 bumet counter inactive | KCC2 secondary2 0.027 | HEK counter1 inactive | KCC2 retest ouab 0.014 | HEK counter2 inactive
O=C1COc2ccc(N3C(=O)c4ccccc4C3=O)cc2N1	none (no result: NPY Y2 blocker)
O=C(NCc1ccc2c(c1)OCO2)c1ccc(CSCc2ccc(Cl)cc2)o1	none
Cc1cccc(Nc2nc(NCCCN3CCOCC3)nc(N)c2[N+](=O)[O-])c1	none
OCCC1CN(Cc2nc3ccccc3s2)CCN1CCc1ccccc1 (stereo unspecified)	none (no result: NPY Y2 blocker)
CC1OC(OC2C(OC3C(O[C@H]4CC[C@]5(C)C6C=C[C@]78OC[C@@]9(CC[C@@H](C)[C@H](C)C97)[C@H](O)C[C@@]8(C)[C@]6(C)CC[C@H]5C4(C)C)OC(C)C(O)C3O)OC(CO)C(O)C2O)C(O)C(O)C1O (stereo partly specified)	KCC2 mod 28 (no result: NPY-Y2 PAM-ag, NPY Y2 blocker, NPY Y1 blocker, NPY-Y1 PAM-ag) | KCC2 secondary inconclusive | KCC2 bumet counter 0.025 | KCC2 secondary2 inactive | HEK counter1 0.043 | KCC2 retest ouab inconclusive | HEK counter2 inactive
CCOC(=O)NNc1ccc2nonc2c1[N+](=O)[O-]	KCC2 mod 13 (no result: NPY Y2 blocker, NPY Y1 blocker) | KCC2 secondary inactive | KCC2 bumet counter 0.013 | KCC2 secondary2 inactive | HEK counter1 0.013 | KCC2 retest ouab 0.024 | HEK counter2 0.013
CNc1cncc(C(=O)O)c1	none (no result: NPY Y2 blocker)
O=C(CCC(=O)N(CC(=O)NC1CCCC1)C1CCCCC1)Nc1ccccn1	none (no result: NPY Y2 blocker)
Cc1nc2c(-c3ccccc3)c(C)nn2c(SCC(N)=O)c1Cc1ccccc1	none (no result: NPY Y2 blocker, NPY Y1 blocker)
CN1C(=O)/C(=C/c2cc(C(C)(C)C)c(O)c(C(C)(C)C)c2)NC1=S	KCC2 mod 12 (no result: NPY Y2 blocker) | KCC2 secondary inactive | KCC2 bumet counter 0.018 | KCC2 secondary2 inactive | HEK counter1 0.013 | KCC2 retest ouab inactive | HEK counter2 0.012
O=C(c1cccc(S(=O)(=O)NCc2ccccc2)c1)N1CCN(Cc2ccccc2)CC1	KCC2 mod -2.7 | KCC2 secondary inactive | KCC2 bumet counter 0.0061 | KCC2 secondary2 inactive | HEK counter1 inactive | KCC2 retest ouab inactive | HEK counter2 inactive
Cc1ccc2c(c1)cc(CN(Cc1cccnc1)C(=O)NCc1ccccc1)c1nnnn12	none
Brc1ccc2ncc(Br)cc2c1	none
O=C(NN1C(=O)/C(=C/C=C/c2ccco2)SC1=S)c1ccccc1O	KCC2 mod -3.26 (no result: NPY Y2 blocker, NPY Y1 blocker) | KCC2 secondary inactive | KCC2 bumet counter inconclusive | KCC2 secondary2 0.0234 | HEK counter1 inactive | KCC2 retest ouab inconclusive | HEK counter2 inactive
CCN(CC)c1ccc(S(=O)(=O)N2CCOCC2)cc1NC(=O)CSc1n[nH]c(N)n1	none (no result: NPY Y2 blocker, NPY Y1 blocker)
CC1=Nc2ccccc2/C1=C/c1sc(=N)n(-c2nccs2)c1O	KCC2 mod -3.6 | KCC2 secondary inactive | KCC2 bumet counter 0.00052 | KCC2 secondary2 0.02 | HEK counter1 0.0049 | KCC2 retest ouab 0.0097 | HEK counter2 0.0071
C/C=N/NC(=O)CCNC(=O)c1ccccc1	none
O=C(NC(=S)Nc1ccccn1)c1cccc([N+](=O)[O-])c1	KCC2 mod 8 (no result: NPY Y2 blocker, NPY Y1 blocker) | KCC2 secondary inconclusive | KCC2 bumet counter 0.042 | KCC2 secondary2 inactive | HEK counter1 0.014 | KCC2 retest ouab inactive | HEK counter2 0.013
CN(Cc1ccccc1)C(=O)CSc1nnc(-c2ccco2)n1-c1ccccc1	none
Cc1cc(-c2nnc(SCC(=O)NC3CCCC3)o2)no1	KCC2 mod 7.14 | KCC2 secondary inactive | KCC2 bumet counter inactive | KCC2 secondary2 inactive | HEK counter1 inactive | KCC2 retest ouab inactive | HEK counter2 inactive
Cc1c(Cl)cccc1N=c1c([N+](=O)[O-])nn(-c2ccccc2)n1O	KCC2 mod 6 | KCC2 secondary inactive | KCC2 bumet counter inactive | KCC2 secondary2 inactive | HEK counter1 inactive | KCC2 retest ouab inactive | HEK counter2 inactive
O=C(Nc1cccc2c1CCCC2)c1ccc(Cl)c([N+](=O)[O-])c1	none
COC(=O)CN1C(=O)C2(C(C#N)=C(N)Oc3c2c(C)nn3-c2ccccc2)c2ccccc21 (stereo unspecified)	KCC2 mod 3.9 | KCC2 secondary inactive | KCC2 bumet counter 0.0057 | KCC2 secondary2 inactive | HEK counter1 inactive | KCC2 retest ouab inactive | HEK counter2 inactive
O=C(Cc1csc(Nc2nc(=S)[nH]c3ccccc23)n1)N1CCN(c2cccc(Cl)c2)CC1	KCC2 mod 25 (no result: NPY Y2 blocker) | KCC2 secondary inconclusive | KCC2 bumet counter 0.075 | KCC2 secondary2 inactive | HEK counter1 0.03 | KCC2 retest ouab 0.053 | HEK counter2 0.014
